HIV Env fusion – inhibitors of HIV Env-mediated cell fusion. HeLa-JRFL Env/CEM21 cell fusion, luciferase. hit rate 1.1% among 360,000. AID 651610. inhibition, % at 12.3 µM;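 active = mean replicate inhibition score of at least 50 and every replicate individually at or above 50; inconclusive = only one of the two criteria met; inactive = mean below 50 and not all replicates reaching 50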
GSK3 alpha inh – human GSK-3 alpha kinase inhibition; P49840; ADP-Glo luminescence, 60 min; hit rate 0.1% among 320,000; inhibition, % at 10 µM; AID 2650;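 active = more than half of replicates show inhibition above 20%; inconclusive = some but at most half of replicates above 20% inhibition; inactive = no replicate shows inhibition above 20%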;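 also: GST-tagged GSK-3 alpha with peptide substrate and 25 µM ATP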
GSK3beta inhib – blocks human GSK3beta kinase activity | P49841 | AID 2097 | hit rate 0.038% among 300,000 | GST-GSK3beta kinase, ADP-Glo luminescence, 60 min; stronger effect = lower value | activity score (negative = inhibition), % at 10 µM;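 active = more than half of replicate wells score below -50%, meaning over 50% inhibition versus plate controls; inconclusive = some replicates but at most half score below -50%; inactive = no replicate scores below -50%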
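Test system: GST-tagged human GSK3beta kinase, cell-free; evaluation: activity score scaled between in-plate DMSO and GW8510 controls; measured by: ADP-Glo luminescence; incubation: 60 min reaction, RT; benchmarks: DMSO and 20 µM GW8510; reagent: peptide substrate plus 25 µM ATP (final); medium: Tris/MgCl2 kinase buffer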
CDK5 p35 inh – inhibitors of human CDK5/p35 kinase. Q00535+Q15078. Recombinant CDK5/p35, ADP-Glo luminescence, 60 min. inhibition, % at 10 µM. hit rate 0.01% among 330,000;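 active = highest replicate inhibition of at least 50% and at least 75% of replicates reaching 50%; inconclusive = only one of the two criteria met; inactive = both criteria failed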
STK33 kinase inh – human STK33 kinase inhibition; inhibition, % at 10 µM; hit rate 0.073% among 320,000; purified STK33, MBP phosphorylation, ADP-Glo luminescence; AID 2661; Q9BYT3;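 active = inhibition at or above 25%, using the most active replicate where run in duplicate; inactive = inhibition below 25%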
Target sequence (Q9BYT3 whole entry, looked up): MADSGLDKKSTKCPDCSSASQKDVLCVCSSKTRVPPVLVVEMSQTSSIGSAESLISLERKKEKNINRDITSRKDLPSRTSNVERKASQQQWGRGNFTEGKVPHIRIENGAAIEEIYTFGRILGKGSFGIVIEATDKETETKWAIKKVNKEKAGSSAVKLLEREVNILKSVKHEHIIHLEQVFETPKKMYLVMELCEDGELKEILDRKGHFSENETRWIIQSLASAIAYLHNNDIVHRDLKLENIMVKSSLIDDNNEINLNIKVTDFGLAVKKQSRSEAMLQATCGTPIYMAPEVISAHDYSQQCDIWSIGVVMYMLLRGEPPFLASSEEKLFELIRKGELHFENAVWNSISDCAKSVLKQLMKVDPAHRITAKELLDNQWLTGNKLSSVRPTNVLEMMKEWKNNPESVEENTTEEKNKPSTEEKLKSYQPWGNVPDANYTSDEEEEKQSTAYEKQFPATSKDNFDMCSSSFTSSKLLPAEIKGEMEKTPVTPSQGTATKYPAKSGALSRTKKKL
GSIS activator – GLuc luminescence reporter in INS-1E cells, primary screen for activators of glucose-dependent secretion of insulin. INS-1E GLuc reporter insulin secretion, 2-3 h. activation, % at 16.6 µM. hit rate 0.61% among 370,000. AID 743287;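 active = lowest replicate activation of at least 40%, so every replicate reaches that level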
Numbers stand for hits; i = inactive; ? = inconclusive; nt = no result given. The list is not random: actives were taken first. Their share in the collection is about 1.4%.

SMILES	HIV Env fusion	GSK3 alpha inh	GSK3beta inhib	CDK5 p35 inh	STK33 kinase inh	GSIS activator
C(=N\NC1=Nc2cccc3cccc1c23)/c1ccccc1	i	i	i	i	i	i
COc1ccc2c3c(n(C)c2c1)[C@@H](CO)N(C(C)=O)CC31CN(C(=O)C2CCOCC2)C1	i	nt	nt	nt	nt	i
O=C(Nc1ccccc1F)N1C[C@H]2[C@@H](c3ccccc31)[C@H](CO)N2C(=O)Nc1ccccc1	nt	nt	nt	nt	nt	i
O=C(Nc1nc(COc2ccccc2)cs1)C12CC3CC(CC(C3)C1)C2	68	i	i	i	i	i
COc1ccc(/C=N/OCC(=O)NC(c2ccccc2)c2ccccc2)cc1OC	62	i	i	i	i	i
COc1ccc(Nc2nc(N)c(C(=O)c3ccc(F)cc3)s2)cc1	i	62	i	i	i	i
CSc1nc2ncc3c(n2n1)CC1c2ccccc2CCN1C3=O (configuration not stated)	i	72.2	i	i	i	nt
Cc1cccc(COC[C@H](Cc2ccccc2)N2CCN(C(=O)c3cccc(C)c3)CCC2=O)c1	i	nt	nt	nt	nt	i
COc1cccc(CNC(=O)N[C@@H](CC(C)C)C(=O)O)c1	nt	nt	i	i	i	50
Cc1ccccc1NC(=O)C[C@H]1CC[C@H]2[C@@H](COc3ccc(NC(=O)c4ccc(Cl)cc4)cc3C(=O)N2C)O1	nt	nt	nt	nt	nt	i
COC(=O)c1ccc(NC(=O)c2ccc(CN3CCOCC3)cc2)cc1	84	i	i	i	i	i
C[C@H](CO)N1C[C@H](C)[C@@H](CN(C)S(=O)(=O)c2ccccc2)Oc2ccc(NC(=O)CCC(F)(F)F)cc2CC1=O	nt	nt	nt	nt	nt	i
Cc1nn(C(=O)c2cccc([N+](=O)[O-])c2)c(C)c1Cl	i	i	i	i	i	63
O=[N+]([O-])c1ccc(NC(c2ccccc2)c2ccc3cccnc3c2O)cc1 (configuration not stated)	62	nt	nt	i	nt	nt
O=C(C[C@@H]1CC[C@@H]2[C@H](COC[C@@H](O)CN2Cc2cccc(C(F)(F)F)c2)O1)NCc1ccc(Cl)cc1	i	nt	nt	nt	nt	i
Cc1ccc(C(=O)Nc2ccccc2-c2ccccc2)cc1S(=O)(=O)Nc1cccc(C)c1C	i	i	i	i	i	nt
COc1ccc2nc(C)cc(N/N=C/c3ccc(F)cc3)c2c1	90	i	i	i	i	i
O=C(CSc1nc2ccccc2c(=O)n1Cc1ccccc1)NCc1ccco1	i	i	i	i	i	81
CC(=O)Nc1nc(-c2ccc3c(c2)CC(C)N3C(=O)C2CC2)c(C)s1 (configuration not stated)	58.6	i	i	i	i	i
C[C@@H]1CN([C@@H](C)CO)C(=O)Cc2cc(NC(=O)Nc3cccc4ccccc34)ccc2O[C@@H]1CN(C)S(=O)(=O)c1ccc(F)cc1	i	nt	nt	nt	nt	i
Cc1sc2nc(C3CC3)nc(SCC(=O)N3CCc4ccccc4C3)c2c1C	55	i	i	i	i	nt
COc1cccc(S(=O)(=O)N2C[C@H](O)COC[C@H]3O[C@H](CC(=O)N4CCN(C)CC4)CC[C@@H]32)c1	nt	nt	nt	nt	nt	i
CC(C)C#Cc1cnc2c(c1)C(=O)N([C@@H](C)CO)C[C@@H](C)[C@H](CN(C)Cc1ccc3c(c1)OCO3)O2	i	nt	nt	nt	nt	i
CCCCCCCCN1C(=O)[C@H](CC(=O)N2CCCCC2)C[C@@]2(C(=O)OC)CCCCC=C12	i	nt	nt	nt	nt	47
COc1ccc2c3c(n(C)c2c1)[C@H](CO)N(Cc1ccncc1)CC31CN(C(=O)C2CCC2)C1	nt	nt	nt	nt	nt	i
Cn1c(=O)[nH]c(=O)c2c1nc(N1CCNCC1)n2Cc1cccc2ccccc12	58.2	i	i	i	i	nt
Cc1cccc(-c2ccc([C@@H]3[C@H]4CN(C(=O)c5cnccn5)CC(=O)N4[C@H]3CO)cc2)c1	nt	nt	nt	nt	nt	i
C[C@@H]1CN([C@@H](C)CO)C(=O)c2cccc(NC(=O)C3CCCCC3)c2O[C@H]1CN(C)S(C)(=O)=O	i	nt	nt	nt	nt	i
CCOc1cc(/C=N/NC(=O)CCn2nc(C)cc2C)ccc1O	i	i	i	i	i	53
